From ChEMBL document CHEMBL3580561, “Mitigation of Acetylcholine Esterase Activity in the 1,7-Diazacarbazole Series of Inhibitors of Checkpoint Kinase 1” (J Med Chem, 2015)

How the values were obtained:
[1] = target: T1, Serine/threonine-protein kinase Chk1 (Homo sapiens, UniProt O14757); assay: Inhibition of human recombinant Chk1 using biotinylated AKT substrate after 30 mins by Alphascreen biochemical assay
T1 sequence (O14757 whole entry): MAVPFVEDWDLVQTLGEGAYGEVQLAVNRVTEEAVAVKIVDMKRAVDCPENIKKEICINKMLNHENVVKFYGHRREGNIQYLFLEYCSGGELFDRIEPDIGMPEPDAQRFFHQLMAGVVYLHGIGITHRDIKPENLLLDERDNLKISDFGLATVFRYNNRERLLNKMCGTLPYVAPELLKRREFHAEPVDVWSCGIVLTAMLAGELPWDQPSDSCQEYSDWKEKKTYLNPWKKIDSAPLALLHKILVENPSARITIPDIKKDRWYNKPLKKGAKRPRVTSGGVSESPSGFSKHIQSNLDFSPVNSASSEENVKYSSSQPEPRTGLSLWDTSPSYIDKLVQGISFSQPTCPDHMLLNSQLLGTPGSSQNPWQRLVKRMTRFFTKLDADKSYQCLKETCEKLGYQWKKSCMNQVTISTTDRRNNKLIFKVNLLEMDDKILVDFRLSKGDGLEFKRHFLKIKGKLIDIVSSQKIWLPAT

[2] = target: T1, Serine/threonine-protein kinase Chk1; assay: Inhibition of CHK1 in human HT29 cells assessed as phosphorylation of histone H3 after 24 hrs by checkpoint abrogation cellular assay; assay type: cell-based, HT-29
Acetylcholinesterase = Acetylcholinesterase (Homo sapiens, UniProt P22303); assay: Inhibition of human acetylcholine esterase by horseradish peroxidase-coupled fluorescence assay
Summary of the method: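 Human AChE at 0.006 U/ml, with 0.25 μM acetylcholine chloride, 0.06 U/ml choline oxidase, 0.05 U/ml horseradish peroxidase and 200 μM Amplex Red, in proprietary buffer with test compound. Incubated 30 min at 25 °C. Fluorescence read.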

Acetylcholinesterase, sequence (P22303 whole entry): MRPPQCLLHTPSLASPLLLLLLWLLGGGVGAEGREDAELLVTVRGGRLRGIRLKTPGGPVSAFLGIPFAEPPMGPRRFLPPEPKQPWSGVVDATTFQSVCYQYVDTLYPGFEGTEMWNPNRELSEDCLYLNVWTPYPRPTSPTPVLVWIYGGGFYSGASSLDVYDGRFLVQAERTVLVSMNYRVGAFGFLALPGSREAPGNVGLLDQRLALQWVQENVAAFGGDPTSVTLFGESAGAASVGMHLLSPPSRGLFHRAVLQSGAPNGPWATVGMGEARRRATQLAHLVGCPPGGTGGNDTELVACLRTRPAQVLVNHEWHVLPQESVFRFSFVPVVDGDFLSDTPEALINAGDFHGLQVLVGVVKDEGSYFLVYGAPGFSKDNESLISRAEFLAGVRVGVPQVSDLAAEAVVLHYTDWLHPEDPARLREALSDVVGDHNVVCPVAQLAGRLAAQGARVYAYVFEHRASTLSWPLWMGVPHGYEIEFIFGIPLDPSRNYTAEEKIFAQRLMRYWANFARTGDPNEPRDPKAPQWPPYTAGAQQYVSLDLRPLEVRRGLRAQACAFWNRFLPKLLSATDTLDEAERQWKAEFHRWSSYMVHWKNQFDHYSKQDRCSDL

Compound | IC50 [1] | EC50 [2] | IC50 (Acetylcholinesterase)
CCN1CCc2cc(-c3cnc4[nH]c5cnc(C#N)cc5c4c3)ccc2C1 | 2.3 nM | 152 nM | 160 nM
CC1(C)CCCN(Cc2ccc(-c3cnc4[nH]c5cnc(C#N)cc5c4c3)cc2)C1 | 9.4 nM | 128 nM | 3330 nM
c1cc(-c2cnc3[nH]c4cnc(-c5cnoc5)cc4c3c2)ccc1CN1CCCCC1 | 1.1 nM | 145 nM | 659 nM
c1cc2c(cn1)[nH]c1ncc(-c3ccc(CN4CCCCC4)cc3)cc12 | 18.6 nM | 1920 nM | 
c1ncc(-c2cc3c(cn2)[nH]c2ncc(-c4ccc(CN5CCCCC5)cc4)cc23)cn1 | 5.1 nM | 163 nM | 266 nM
Oc1cc2c(cn1)[nH]c1ncc(-c3ccc(CN4CCCCC4)cc3)cc12 | 863 nM |  | 
N#Cc1cc2c(cn1)[nH]c1ncc(-c3ccc(CN4CCC(C#N)CC4)cc3)cc12 | 11.6 nM | 339 nM | 2690 nM
N#Cc1cc2c(cn1)[nH]c1ncc(-c3ccc(CN4CCOCC4)cc3)cc12 | 13.9 nM | 216 nM | 13300 nM
N#Cc1cc2c(cn1)[nH]c1ncc(-c3ccc(CN4CCCCC4)nc3)cc12 | 5.3 nM | 540 nM | 187 nM
N#Cc1cc2c(cn1)[nH]c1ncc(-c3ccc(CN4CCC(F)CC4)cc3)cc12 | 5 nM | 95.8 nM | 890 nM
CCNC(=O)c1cc2c(cn1)[nH]c1ncc(-c3ccc(CN4CCCCC4)cc3)cc12 | 102 nM | 2230 nM | 
N#Cc1cc2c(cn1)[nH]c1ncc(-c3cccnc3)cc12 | 76.5 nM | > 5000 nM | 
Cn1cc(-c2cc3c(cn2)[nH]c2ncc(-c4ccc(CN5CCCCC5)cc4)cc23)cn1 | 0.31 nM | 9 nM | 874 nM
COc1cc2c(cn1)[nH]c1ncc(-c3ccc(CN4CCCCC4)cc3)cc12 | 19.8 nM | 986 nM | 
N#Cc1cc2c(cn1)[nH]c1ncc(Br)cc12 | 140 nM |  | 
N#Cc1cc2c(cn1)[nH]c1ncc(-c3ccc(CN4CCC(O)CC4)cc3)cc12 | 1.8 nM | 144 nM | 378 nM
N#Cc1cc2c(cn1)[nH]c1ncc(-c3cccs3)cc12 | 20.2 nM | 478 nM | 
N#Cc1cc2c(cn1)[nH]c1ncccc12 | 414 nM |  | 
CC(=O)Nc1cccc(-c2cnc3[nH]c4cnc(C#N)cc4c3c2)c1 | 13.5 nM | 425 nM | 
CCN1CCc2sc(-c3cnc4[nH]c5cnc(C#N)cc5c4c3)cc2C1 | 0.78 nM | 50.9 nM | 259 nM
N#Cc1cc2c(cn1)[nH]c1ncc(-c3ccoc3)cc12 | 16.6 nM | 180 nM | 
c1cc(-c2cc3c(cn2)[nH]c2ncc(-c4ccc(CN5CCCCC5)cc4)cc23)ccn1 | 9.1 nM | 1570 nM | 777 nM
CC1(C)CCN(Cc2ccc(-c3cnc4[nH]c5cnc(C#N)cc5c4c3)cc2)CC1 | 4.4 nM | 172 nM | 11 nM
CN1CCN(c2cccc(-c3cnc4[nH]c5cnc(C#N)cc5c4c3)c2)CC1 | 1.9 nM | 133 nM | 4770 nM

Compound | IC50 [1] | EC50 [2] | IC50 (Acetylcholinesterase)
N#Cc1cc2c(cn1)[nH]c1ncc(O)cc12 | 38.1 nM | > 5000 nM | 
N#Cc1cc2c(cn1)[nH]c1ncc(-c3ccc(CO)cc3)cc12 | 11.4 nM | 938 nM | 
Cn1ccc(-c2cnc3[nH]c4cnc(C#N)cc4c3c2)n1 | 33.8 nM | 2500 nM | 
c1ncc(-c2cc3c(cn2)[nH]c2ncc(-c4ccc(CN5CCCCC5)cc4)cc23)o1 | 0.46 nM | 23.9 nM | 323 nM
CCNc1cnc2[nH]c3cnc(C#N)cc3c2c1 | 56.6 nM | 1790 nM | 
c1cncc(-c2cc3c(cn2)[nH]c2ncc(-c4ccc(CN5CCCCC5)cc4)cc23)c1 | 0.95 nM | 75.1 nM | 493 nM
CC(C)(c1ccc(-c2cnc3[nH]c4cnc(C#N)cc4c3c2)cc1)N1CCCCC1 | 10.2 nM | 228 nM | 507 nM
N#Cc1cc2c(cn1)[nH]c1ncc(-c3ccncc3)cc12 | 42.7 nM | > 5000 nM | 
c1cc(-c2cc3c(cn2)[nH]c2ncc(-c4ccc(CN5CCCCC5)cc4)cc23)cnn1 | 2.9 nM | 656 nM | 1040 nM
N#Cc1cc2c(cn1)[nH]c1ncc(-c3cccc(CO)c3)cc12 | 27.1 nM | > 5000 nM | 
C[C@@H]1CCC[C@H](C)N1Cc1ccc(-c2cnc3[nH]c4cnc(C#N)cc4c3c2)cc1 | 2.1 nM | 99.1 nM | 135 nM
c1ncc(-c2cc3c(cn2)[nH]c2ncc(-c4ccc(CN5CCCCC5)cc4)cc23)s1 | 1.3 nM | 62.7 nM | 496 nM
N#Cc1cc2c(cn1)[nH]c1ncc(-c3ccccc3O)cc12 | 41.7 nM | > 5000 nM | 
CN1CCN(c2ccc(-c3cnc4[nH]c5cnc(C#N)cc5c4c3)cc2)CC1 |  |  | 18 nM
NC(=O)c1cc2c(cn1)[nH]c1ncc(-c3ccc(CN4CCCCC4)cc3)cc12 | 4.3 nM | 292 nM | 217 nM
c1cnc(-c2cc3c(cn2)[nH]c2ncc(-c4ccc(CN5CCCCC5)cc4)cc23)cn1 | 2.3 nM | 168 nM | 1210 nM
N#Cc1cc2c(cn1)[nH]c1ncc(-c3ccc(N4CCOCC4)cc3)cc12 | 78.7 nM | 219 nM | 
N#Cc1cc2c(cn1)[nH]c1ncc(-c3ncc[nH]3)cc12 | 14.7 nM | > 5000 nM | 
c1nnc(-c2cc3c(cn2)[nH]c2ncc(-c4ccc(CN5CCCCC5)cc4)cc23)o1 | 0.95 nM | 103 nM | 450 nM
OCc1cc2c(cn1)[nH]c1ncc(-c3ccc(CN4CCCCC4)cc3)cc12 | 18.3 nM | 447 nM | 
C[C@@H]1C[C@H](C)CN(Cc2ccc(-c3cnc4[nH]c5cnc(C#N)cc5c4c3)cc2)C1 | 4.2 nM | 209 nM | 4100 nM
N#Cc1cc2c(cn1)[nH]c1ncc(-c3nc(CN4CCCCC4)cs3)cc12 | 13.6 nM | 658 nM | 18 nM
N#Cc1cc2c(cn1)[nH]c1ncc(-c3ccc(CN4CCC[C@@H](O)C4)cc3)cc12 | 1.9 nM | 118 nM | 708 nM
N#Cc1cc2c(cn1)[nH]c1ncc(-c3ccccn3)cc12 | 127 nM | > 5000 nM | 
